Assay results as given in ChEMBL document CHEMBL3352791, “Thioaryl naphthylmethanone oxime ether analogs as novel anticancer agents” (J Med Chem, 2014).
Active and inactive are the calls of the source. No cut-off for these calls is given here.

What was measured:
[1] = tested on: MCF7; assay: Antiproliferative activity against human ER-negative MCF7 cells after 24 hrs by MTT assay; assay type: functional, cell-based; settings: mcf7
[2] = tested on: SW-620; assay: Antiproliferative activity against human SW620 cells after 24 hrs by MTT assay; assay type: functional, cell-based; settings: SW-620, 24 h
Summary of the method: (§1)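 MTT viability: cells seeded at 1×10^4 per well in DMEM with 10% FBS, left to adhere overnight, then serum-starved 4 h. Compounds were given at a range of doses, with 0.1% DMSO vehicle as control. EC50 was taken from dose-response curves spanning 100nM-50µM. Data are mean ± SEM from at least three independent experiments.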

[3] = Antiproliferative activity against human HCT116 cells after 24 hrs by MTT assay; assay type: functional, cell-based; settings: HCT-116, 24 h; summary of the method: as §1
[4] = Safety index, ratio of IC50 for human MCF10A cells to EC50 for human HCT116 cells; assay type: toxicity, cell-based, MCF-10A; settings: MCF10A cells versus HCT116 cells, read-out: Ratio IC50/EC50
Summary of the method: (§2)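 Safety index is the IC50 in the normal cells divided by the EC50 in the cancer cells. Both values come from MTT assays: cells in DMEM with 10% FBS, serum-starved 4 h, then exposed to compound across a 100nM-50µM dose range with 0.1% DMSO as vehicle control.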

[5] = Safety index, ratio of IC50 for human MCF10A cells to EC50 for human COLO205 cells; assay type: toxicity, cell-based, COLO 205; settings: MCF10A cells versus COLO205 cells, read-out: Ratio IC50/EC50; summary of the method: as §2
[6] = tested on: MCF7; assay: Cell cycle arrest in human […] cells assessed as accumulation at G2 phase at 2.5 uM by propidium iodide staining by FACS analysis (reference value: 10.96%); assay type: functional
[7] = tested on: MDA-MB-231; assay: Cell cycle arrest in human […] cells assessed as accumulation at G1 phase at 7.5 uM by propidium iodide staining by FACS analysis (reference value: 63.74%); assay type: functional
[8] = tested on: MDA-MB-231; assay: Cell cycle arrest in human […] cells assessed as accumulation at subG1 phase at 7.5 uM by propidium iodide staining by FACS analysis (reference value: 0.3%); assay type: functional
[9] = tested on: MCF7; assay: Antitumor activity against human MCF7 cells xenografted in NIH-3 mouse assessed as reduction in tumor volume at 16 mg/kg, po for 29 days relative to control; assay type: functional; settings: MCF7, 696 h
Summary of the method: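 MCF-7 cells (5x10^6 in 100μl PBS) injected intraperitoneally into NIH-III nude mice; after tumor induction, groups of n=10 dosed orally daily for 29 days at 8 or 16 mg/kg/day in 1% carboxymethyl cellulose (vehicle controls). Tumor diameter by vernier calipers every third day; volume = π/6×d³ (d mean diameter).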

[10] = target: Platelet-derived growth factor receptor alpha (Homo sapiens) (UniProt P16234); assay: Inhibition of PDGFRalpha (unknown origin) at 10 uM
Summary of the method: (§3)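 Cell-free kinase profiling was run as a standard 33P-ATP-based in vitro kinase assay.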

[11] = target: Mast/stem cell growth factor receptor Kit (Homo sapiens) (UniProt P10721); assay: Inhibition of cKit (unknown origin) at 10 uM; summary of the method: as §3
[12] = target: Receptor-type tyrosine-protein kinase FLT3 (Homo sapiens) (UniProt P36888); assay: Inhibition of Flt3 (unknown origin) at 10 uM
[13] = tested on: MDA-MB-231; assay: Induction of cAMP level in human MDA-MB-231 cells at 0.1 to 25 uM in presence of forskolin; assay type: functional, cell-based
Summary of the method: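 MDA-MB-231 cells serum-starved for 4 h, treated with 500μM IBMX for 30 min, then exposed to compound for a further 30 min. Cellular cAMP read by HTRF kit.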

[14] = target: Phosphodiesterase 6 (Homo sapiens) (UniProt Q13956+P18545+P35913+O43924+P16499+P51160); assay: Inhibition of PDE6AB (unknown origin) activity at 1 to 10 uM; assay type: protein assay
Summary of the method: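 PDE6AB activity was measured by radiometric assay, a modification of the Thompson and Appleman two-step method. Sildenafil 1µM served as reference standard.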

[15] = target: High affinity 3',5'-cyclic-AMP phosphodiesterase 7A (Homo sapiens) (UniProt Q13946); assay: Inhibition of PDE7A (unknown origin) activity at 1 to 10 uM
Summary of the method: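 Recombinant PDE isoform activity was read by fluorescence polarization. A binding reagent complexes with the nucleotide monophosphate that the phosphodiesterase generates from cAMP/cGMP, and this raises the polarization of the labelled substrate. Reference standards were PDE1A3 10µM IBMX, PDE2A3 1nM BAY 60-7550, PDE3CAT 1µM cilostazol, PDE4CAT rolipram, PDE5CAT 0.1µM sildenafil, PDE7A […], PDE8A1 10µM BRL-50481, PDE9A1 1µM SB 36216 and PDE11A1 dipyridamole.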

[16] = tested on: MDA-MB-231; assay: Cytotoxicity against human MDA-MB-231 cells assessed as cell viability at 5 uM by MTT assay in presence of 100 ng/ml cholera toxin for 16 hrs; assay type: functional, cell-based
[17] = target: Epidermal growth factor receptor (Homo sapiens) (UniProt P00533); assay: Inhibition of EGF-induced EGFR phosphorylation at Tyr1068 in human MDA-MB-231 cells at 0.5 uM by ELISA; assay type: cell-based
Summary of the method: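 MDA-MB-231 cells pretreated 1 h in serum-free medium, then EGF-stimulated for 15 min and lysed. Equal lysate protein (Bradford) assayed by ELISA kits for p-EGFR (Tyr1068, Tyr845, Tyr1173) and p-HER2. Absorbance read at 450 nm, normalized to total EGFR or HER2.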

[18] = target: Focal adhesion kinase 1 (Homo sapiens) (UniProt Q05397); assay: Inhibition of basal level FAK phosphorylation at Tyr397 in human MDA-MB-231 cells at 1 uM by ELISA; assay type: cell-based
[19] = tested on: MDA-MB-231; assay: Antiproliferative activity against human […] cells assessed as absence of growth recovery treated > 5 uM for 24 hrs followed by maintained in drug free medium for 72 hrs by MTT assay; assay type: functional, cell-based
[20] = tested on: MDA-MB-231; assay: Antiproliferative activity against human […] cells at 2.5 to 7.5 uM by annexin V-FITC/propidium iodide staining-based flow cytometric analysis; assay type: functional, cell-based
[21] = tested on: MDA-MB-231; assay: Induction of apoptosis in human […] cells assessed as loss of mitochondrial membrane potential at 5 uM after 24 hrs by JC-1 staining based flow cytometry; assay type: functional, cell-based
Summary of the method: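 Cells treated at 5μM for 24 h, trypsinized, stained with JC-1 (1μg/ml) for 15 min at 37°C, washed in PBS and analysed by flow cytometry in FL1 and FL2 channels.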

[22] = tested on: MDA-MB-231; assay: Inhibition of VEGF-C expression in human MDA-MB-231 cells at 1 uM after 24 hrs by qPCR analysis; assay type: functional, cell-based
Summary of the method: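 Gene expression was measured by qPCR in MDA-MB-231 breast cancer cells treated with 1µM compound. GAPDH served as the housekeeping internal control.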

[23] = tested on: MCF7; assay: Induction of apoptosis in human MCF7 cells xenografted in NIH-3 mouse assessed as decrease in cyclin D1 in tumor at 16 mg/kg, po for 25 days by qPCR; assay type: functional, organism-based; design: dose 16 mg/kg
[24] = target: Mitogen-activated protein kinase; ERK1/ERK2 (Homo sapiens) (UniProt P27361+P28482); assay: Inhibition of basal level ERK1/2 phosphorylation in human MDA-MB-231 cells at 1 uM by ELISA; assay type: cell-based

Focal adhesion kinase 1 (Homo sapiens), sequence (Q05397 2-1052 limits assumed): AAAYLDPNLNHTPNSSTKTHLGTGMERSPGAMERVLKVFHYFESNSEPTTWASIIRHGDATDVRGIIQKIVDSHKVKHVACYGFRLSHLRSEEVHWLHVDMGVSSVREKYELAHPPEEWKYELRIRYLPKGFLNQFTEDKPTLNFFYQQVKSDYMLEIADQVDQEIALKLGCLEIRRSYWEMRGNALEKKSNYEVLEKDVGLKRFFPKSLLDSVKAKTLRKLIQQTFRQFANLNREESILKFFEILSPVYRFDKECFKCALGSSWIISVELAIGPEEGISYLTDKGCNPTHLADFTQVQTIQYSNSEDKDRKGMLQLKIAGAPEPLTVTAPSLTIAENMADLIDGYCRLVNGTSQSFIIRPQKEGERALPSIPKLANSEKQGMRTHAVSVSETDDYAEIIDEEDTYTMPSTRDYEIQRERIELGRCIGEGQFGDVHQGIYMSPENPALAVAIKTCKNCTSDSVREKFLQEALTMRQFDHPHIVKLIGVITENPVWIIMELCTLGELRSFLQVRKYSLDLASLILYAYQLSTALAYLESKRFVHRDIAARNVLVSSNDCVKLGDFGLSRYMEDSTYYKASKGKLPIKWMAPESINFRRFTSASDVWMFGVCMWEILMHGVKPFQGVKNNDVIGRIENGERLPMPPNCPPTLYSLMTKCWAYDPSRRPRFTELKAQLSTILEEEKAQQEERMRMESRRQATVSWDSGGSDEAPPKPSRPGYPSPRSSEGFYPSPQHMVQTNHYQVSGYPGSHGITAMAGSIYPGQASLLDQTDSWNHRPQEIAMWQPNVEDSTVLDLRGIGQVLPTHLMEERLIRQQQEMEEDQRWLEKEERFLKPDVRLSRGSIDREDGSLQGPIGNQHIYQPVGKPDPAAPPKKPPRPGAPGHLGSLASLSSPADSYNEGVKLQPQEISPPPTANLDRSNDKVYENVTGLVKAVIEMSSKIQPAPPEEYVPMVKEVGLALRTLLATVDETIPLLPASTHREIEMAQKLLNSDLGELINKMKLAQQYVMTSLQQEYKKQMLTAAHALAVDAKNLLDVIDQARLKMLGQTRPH
Platelet-derived growth factor receptor alpha (Homo sapiens), sequence (P16234 whole entry): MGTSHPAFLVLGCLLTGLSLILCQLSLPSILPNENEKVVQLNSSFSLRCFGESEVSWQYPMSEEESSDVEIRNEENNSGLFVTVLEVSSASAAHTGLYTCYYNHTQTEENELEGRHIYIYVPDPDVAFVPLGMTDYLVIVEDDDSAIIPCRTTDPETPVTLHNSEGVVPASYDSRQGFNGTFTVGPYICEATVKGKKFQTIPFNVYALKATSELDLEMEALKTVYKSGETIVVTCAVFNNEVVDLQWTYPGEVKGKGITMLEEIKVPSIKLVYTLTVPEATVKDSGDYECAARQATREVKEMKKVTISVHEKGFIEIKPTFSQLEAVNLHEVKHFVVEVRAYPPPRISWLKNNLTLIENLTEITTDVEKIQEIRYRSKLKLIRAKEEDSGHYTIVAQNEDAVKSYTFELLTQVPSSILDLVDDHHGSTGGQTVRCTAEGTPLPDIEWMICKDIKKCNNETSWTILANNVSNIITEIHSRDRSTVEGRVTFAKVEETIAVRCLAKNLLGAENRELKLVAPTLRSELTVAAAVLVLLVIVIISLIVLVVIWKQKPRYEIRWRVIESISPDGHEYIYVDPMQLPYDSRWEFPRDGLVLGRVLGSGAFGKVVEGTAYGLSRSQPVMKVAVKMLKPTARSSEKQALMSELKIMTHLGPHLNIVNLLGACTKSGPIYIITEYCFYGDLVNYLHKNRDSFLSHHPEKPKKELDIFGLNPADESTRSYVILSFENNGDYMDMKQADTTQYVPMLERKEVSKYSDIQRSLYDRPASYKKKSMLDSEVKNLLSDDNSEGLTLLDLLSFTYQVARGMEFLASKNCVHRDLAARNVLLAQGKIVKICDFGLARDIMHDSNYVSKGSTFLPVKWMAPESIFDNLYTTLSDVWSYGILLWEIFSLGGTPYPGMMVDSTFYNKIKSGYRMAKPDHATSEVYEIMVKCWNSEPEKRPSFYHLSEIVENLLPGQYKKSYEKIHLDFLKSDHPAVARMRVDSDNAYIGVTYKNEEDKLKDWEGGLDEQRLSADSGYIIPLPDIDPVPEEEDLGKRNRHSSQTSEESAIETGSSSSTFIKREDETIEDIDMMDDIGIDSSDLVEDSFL
Receptor-type tyrosine-protein kinase FLT3 (Homo sapiens), sequence (P36888 whole entry): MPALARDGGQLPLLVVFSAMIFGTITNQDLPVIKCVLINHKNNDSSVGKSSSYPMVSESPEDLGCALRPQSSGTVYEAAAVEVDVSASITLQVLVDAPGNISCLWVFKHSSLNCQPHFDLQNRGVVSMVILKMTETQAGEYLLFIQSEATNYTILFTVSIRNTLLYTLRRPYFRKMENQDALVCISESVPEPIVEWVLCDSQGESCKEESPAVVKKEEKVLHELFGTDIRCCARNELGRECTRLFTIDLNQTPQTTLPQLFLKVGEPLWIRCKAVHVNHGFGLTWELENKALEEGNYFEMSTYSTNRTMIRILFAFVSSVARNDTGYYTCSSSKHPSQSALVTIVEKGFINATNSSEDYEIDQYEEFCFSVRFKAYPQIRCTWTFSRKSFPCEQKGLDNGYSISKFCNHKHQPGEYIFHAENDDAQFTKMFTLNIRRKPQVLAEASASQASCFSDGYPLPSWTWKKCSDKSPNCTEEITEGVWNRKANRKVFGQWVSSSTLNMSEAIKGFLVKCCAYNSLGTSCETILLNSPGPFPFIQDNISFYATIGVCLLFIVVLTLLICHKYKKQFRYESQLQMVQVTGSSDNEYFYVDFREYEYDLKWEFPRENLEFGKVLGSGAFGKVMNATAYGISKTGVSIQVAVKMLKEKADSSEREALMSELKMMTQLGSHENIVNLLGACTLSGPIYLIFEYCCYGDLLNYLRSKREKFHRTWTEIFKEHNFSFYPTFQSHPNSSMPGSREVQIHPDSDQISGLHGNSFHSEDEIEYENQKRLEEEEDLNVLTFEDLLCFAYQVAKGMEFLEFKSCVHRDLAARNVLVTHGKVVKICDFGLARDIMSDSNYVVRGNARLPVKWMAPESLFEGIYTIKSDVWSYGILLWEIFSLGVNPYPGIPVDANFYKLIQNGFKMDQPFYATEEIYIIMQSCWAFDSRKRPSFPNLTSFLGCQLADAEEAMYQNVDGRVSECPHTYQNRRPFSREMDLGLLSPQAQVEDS
High affinity 3',5'-cyclic-AMP phosphodiesterase 7A (Homo sapiens), sequence (Q13946 whole entry, canonical isoform): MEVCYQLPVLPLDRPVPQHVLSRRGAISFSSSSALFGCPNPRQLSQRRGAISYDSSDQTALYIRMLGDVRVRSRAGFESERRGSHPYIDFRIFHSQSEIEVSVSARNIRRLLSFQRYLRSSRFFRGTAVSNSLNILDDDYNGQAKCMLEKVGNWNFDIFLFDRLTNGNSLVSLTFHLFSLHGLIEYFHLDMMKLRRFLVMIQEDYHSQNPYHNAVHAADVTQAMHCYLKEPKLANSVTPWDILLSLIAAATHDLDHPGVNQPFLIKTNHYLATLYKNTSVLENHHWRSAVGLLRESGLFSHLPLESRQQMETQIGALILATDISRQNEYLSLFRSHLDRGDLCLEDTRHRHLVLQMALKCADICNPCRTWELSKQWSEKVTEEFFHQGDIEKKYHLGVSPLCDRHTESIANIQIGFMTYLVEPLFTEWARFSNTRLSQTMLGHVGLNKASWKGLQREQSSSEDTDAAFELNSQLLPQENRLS
Mast/stem cell growth factor receptor Kit (Homo sapiens), sequence (P10721 whole entry): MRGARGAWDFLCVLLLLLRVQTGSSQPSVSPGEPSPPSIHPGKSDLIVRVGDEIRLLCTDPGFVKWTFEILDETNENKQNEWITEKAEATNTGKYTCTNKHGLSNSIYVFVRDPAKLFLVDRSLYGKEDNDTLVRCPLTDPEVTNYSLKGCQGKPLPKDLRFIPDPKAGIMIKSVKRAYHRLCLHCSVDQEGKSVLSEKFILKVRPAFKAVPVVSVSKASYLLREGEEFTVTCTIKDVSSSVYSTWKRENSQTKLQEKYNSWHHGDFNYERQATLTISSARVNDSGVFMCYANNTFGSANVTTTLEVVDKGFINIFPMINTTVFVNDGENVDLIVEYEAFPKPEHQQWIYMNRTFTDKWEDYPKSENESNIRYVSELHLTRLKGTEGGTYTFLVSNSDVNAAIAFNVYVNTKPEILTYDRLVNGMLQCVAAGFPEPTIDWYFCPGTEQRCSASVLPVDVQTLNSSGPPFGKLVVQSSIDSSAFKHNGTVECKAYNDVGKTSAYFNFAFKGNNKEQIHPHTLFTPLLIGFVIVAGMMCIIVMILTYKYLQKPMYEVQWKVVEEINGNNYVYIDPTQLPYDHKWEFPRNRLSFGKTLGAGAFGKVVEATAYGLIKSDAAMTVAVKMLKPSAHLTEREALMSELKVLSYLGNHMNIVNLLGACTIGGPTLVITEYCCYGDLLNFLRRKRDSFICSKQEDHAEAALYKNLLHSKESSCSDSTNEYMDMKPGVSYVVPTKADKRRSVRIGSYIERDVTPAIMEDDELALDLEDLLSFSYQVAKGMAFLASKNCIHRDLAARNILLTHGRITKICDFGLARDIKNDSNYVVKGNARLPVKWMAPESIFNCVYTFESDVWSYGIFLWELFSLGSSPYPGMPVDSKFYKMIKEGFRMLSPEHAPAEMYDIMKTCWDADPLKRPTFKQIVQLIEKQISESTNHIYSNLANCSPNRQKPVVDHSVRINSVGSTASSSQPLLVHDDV

CCN(CC)CCO/N=C(\c1ccc(SC)cc1)c1cccc2ccccc12.O=C(O)C(=O)O
EC50 [1]: 7.5 µM | EC50 [2]: 8.78 µM | EC50 [3]: 7.7 µM | selectivity ratio [4]: 2.5 | selectivity ratio [5]: 4.7 | Activity [6]: 12.46% | Activity [7]: 91.17% | Activity [8]: 0.8% | inhibition in vivo at 16 mg/kg [9]: 50%

CCN(CC)CCO/N=C(\c1ccc(SC)cc1)c1cccc2ccccc12
inhibition [10]: inactive | inhibition [11]: inactive | inhibition [12]: inactive | Activity [13]: Active | inhibition [14]: inactive | inhibition [15]: inactive | inhibition [16]: Active | inhibition [17]: Active | inhibition [18]: Active | Activity [19]: Active | Activity [20]: Active | Activity [21]: Active | inhibition [22]: inactive | Activity [23]: Active | inhibition [24]: Active
